Most compounds without a hit are left out; they make up all but 2.6% or so of the library.
STEP inh = STEP phosphatase inhibitors, primary screen, biochemical, fluorescence intensity, uHTS | inhibition, % at 20 µM | Tyrosine-protein phosphatase non-receptor type 5 (Homo sapiens), P54829 | 0.25% of 360,000 active | recombinant STEP, OMFP fluorogenic substrate;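 active = inhibition at 20 µM, scaled per plate between control wells, above about 37%, limit read from the data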;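 note: 0% = DMSO with enzyme and substrate and 100% = substrate only without enzyme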
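medium = Bis-Tris buffer pH 6.0, 2.5 mM DTT, 0.005% Tween 20 | test system = STEP (striatal-enriched tyrosine phosphatase) enzyme, cell-free | measure = normalized % inhibition | compound dosing = 20 µM, 1% DMSO | also added = 25 µM OMFP | schedule = reaction 20 min, ambient temperature | measured by = fluorescence read at 480 nm ex / 540 nm em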
rCAG RNA binder = binders of r(CAG) RNA repeats, primary screen, biochemical, fluorescence; 1.3% of 370,000 active; r(CAG) RNA repeat, TO-PRO-1 dye displacement fluorescence; inhibition, % at 3 µM;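 active = inhibition above the plate cutoff, the mean of all test compounds on that plate plus 3 SD, cut at about 35% in these data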;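 note: 0% = DMSO alone and 100% = 100 µM mitoxantrone as full dye displacement; higher means more dye released from RNA so lower well fluorescence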
Scp1 inh = Scp-1 phosphatase inhibitors, primary screen, biochemical, colorimetric, uHTS. 0.88% of 340,000 active. Recombinant Scp1, phosphopeptide, malachite green phosphate absorbance. Carboxy-terminal domain RNA polymerase II polypeptide A small phosphatase 1 (Homo …. inhibition, % at 20 µM;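 active = inhibition above about 50% at 20 µM, limit read from the data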;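 note: plate controls were DMSO wells with enzyme for no effect and wells lacking enzyme for full effect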
Target sequence (Q9GZU7 76-261 limits assumed): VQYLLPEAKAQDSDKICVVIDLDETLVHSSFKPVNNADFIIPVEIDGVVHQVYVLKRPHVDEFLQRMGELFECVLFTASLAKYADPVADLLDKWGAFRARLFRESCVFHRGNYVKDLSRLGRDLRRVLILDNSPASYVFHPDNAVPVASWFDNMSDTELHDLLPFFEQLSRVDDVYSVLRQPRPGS
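assay system = SCP-1 phosphatase catalytic domain, residues 76-261 | buffer or medium = 50 mM Tris acetate pH 5.5, 0.005% Tween-20, 10 mM MgCl2 | incubation = enzyme reaction 45 min at room temperature, colour 5 min, stabilisation 30 min | signal = Phosphate-binding colour reagent, absorbance read at 630 nm | measure = % inhibition at 20 µM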
LMPTP block = LMPTP phosphatase inhibitors, primary screen, biochemical, fluorescence intensity, uHTS | Low molecular weight phosphotyrosine protein phosphatase (Homo sapiens), P24666 | recombinant LMPTP-A, OMFP fluorogenic substrate | inhibition, % at 20 µM | 0.22% of 360,000 active | AID 651560, 2012;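 active = compounds that cut the enzyme signal by at least half of the control window in the single-dose screen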;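 note: plate controls were DMSO wells with enzyme plus substrate for no effect and substrate without enzyme for full effect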
Target sequence (P24666 whole entry, looked up): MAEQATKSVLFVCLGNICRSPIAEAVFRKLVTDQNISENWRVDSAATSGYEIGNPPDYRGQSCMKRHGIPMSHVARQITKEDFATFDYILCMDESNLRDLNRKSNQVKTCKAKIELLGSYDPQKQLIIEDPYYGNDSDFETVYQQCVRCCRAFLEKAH
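Test system: LMPTP-A phosphatase enzyme. Amount: LMPTP-A at 0.625 nM final in the reaction. Reagent: OMFP substrate, 400 µM final. Times: 50 min at room temperature. Signal: endpoint fluorescence intensity from OMFP dephosphorylation. Read-out basis: % inhibition. Benchmarks: no-enzyme and uninhibited controls.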
NadD inh = inhibitors of S. aureus NadD, primary screen, biochemical, colorimetric, uHTS. 0.78% of 360,000 active. inhibition, % at 20 µM. purified NadD enzyme, colorimetric absorbance read-out; in the data active = inhibition above about 26%
rCAG bind conf = small molecules binding CAG repeat RNA – biochemical, fluorescence, confirmation; inhibition, % at 3 µM; r(CAG) RNA repeat, TO-PRO-1 dye displacement fluorescence; shares compounds with rCAG RNA binder; 70% of 4,300 active;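 active = inhibition above a per-plate cutoff, the mean inhibition of sample wells plus 3 SD, cut at about 35% in these data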;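 note: loss of TO-PRO-1 fluorescence as compound displaces dye from 1x1 AA loop RNA; 0% = DMSO only wells and 100% = 100 µM mitoxantrone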
dCAG dye counter = displacement of TO-PRO-1 from CAG DNA duplex, counter-screen for rCAG RNA repeat binder project, biochemical, fluorescence, TO-PRO-1 dye, d(CAG) DNA oligo | shares compounds with rCAG RNA binder | d(CAG) DNA oligo TO-PRO-1 dye displacement | inhibition, % at 3 µM | 94% of 4,300 active | AID 652068, 2013;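 active = inhibition above its plate's cutoff, the mean test-well inhibition plus 3 SD, cut at about 4.8% in these data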;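 note: 0% = DNA dye mix with DMSO and 100% = 100 µM mitoxantrone; hits displace the dye from DNA and so lower well fluorescence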
An asterisk follows results filed as active; . = no result given.

SMILES	STEP inh	rCAG RNA binder	Scp1 inh	LMPTP block	NadD inh	rCAG bind conf	dCAG dye counter
COc1cc(C2C3=C(Nc4nc(N)[nH]c(=O)c42)c2ccccc2C3=O)ccc1O (centres undefined)	7.3	60.5*	-2.0	10.5	8.6	27.9	20.1*
Cc1cc(C)n2nc(C(=O)OCC(=O)N(C)Cc3ccccc3)nc2n1	-2.7	-2.1	-5.8	-1.0	-0.1	.	.
CCCCn1cnc2c(=O)[nH]ccc21	.	2.1	.	.	.	.	.
CCn1nc([N+](=O)[O-])c(C(C#N)c2nc3cc(C(F)(F)F)ccc3s2)c(Cl)c1=O (centres undefined)	5.5	94.5*	-6.5	9.2	19.4	86.8*	59.8*
O=C1NC(=S)N(C(=O)c2ccc(F)cc2)/C1=C/c1ccccc1	-0.3	36.5*	-1.3	10.4	5.0	65.4*	24.2*
C[C@@H]1OC(C2CCCCC2)N(C)[C@H]2C[C@H]3c4[nH]c5cccc(-c6ccccc6)c5c4CCN3C[C@@H]12 (some centres undefined)	.	6.8	.	.	.	.	.
CC(C)C[C@@H](CN1CCCC1CN1C(=S)NC[C@@H]1Cc1ccccc1)N1C[C@H](Cc2ccccc2)N(CCc2ccccc2)C1=S (some centres undefined)	.	15.7	.	1.4	20.2	.	.
Cc1ccc([C@@H]2CC=C(C(=O)O)[C@H](c3ccc(Br)cc3)N2S(=O)(=O)c2ccccc2C)cc1	0.6	85.8*	-13.8	1.9	11.1	81.4*	47.5*
Cc1c(N/N=C(\C#N)C(=O)c2ccc(Cl)cc2)c(=O)n(-c2ccccc2)n1C	-0.6	37.0*	-1.8	-1.1	17.3	32.2	10.1*
CCCSc1nc(O)c(C(c2ccc(OC)c(O)c2)c2c(O)nc(SCCC)n(C)c2=O)c(=O)n1C	0.2	46.3*	-7.6	-1.6	18.3	40.2*	12.7*
CCCCCCCCN1CCS(=O)(=O)N(Cc2ccc(Cl)cc2)C(C(=O)OC)C1 (centres undefined)	.	0.6	.	.	.	.	.
O=S(=O)(Nc1nc(-c2ccccc2)cs1)c1cc(Cl)ccc1Cl	-7.7	80.1*	-5.2	0.4	4.7	73.5*	38.0*
CC(=O)Nc1ccc(NC(=O)CSC2=NS(=O)(=O)c3cc(Cl)ccc3N2)cc1	-1.2	22.3	7.2	-1.2	1.8	.	.
Cc1ccc(S(=O)(=O)Nc2nc(-c3ccc(F)cc3)cs2)cc1	3.5	62.3*	-8.4	-0.2	-3.2	56.0*	15.4*
CN1CCCCC(NC(=O)c2ccccc2)C1=O (centres undefined)	.	1.6	.	.	.	.	.
COc1ccc(C(=O)Oc2coc(CSc3nnc(NC(=O)c4cccs4)s3)cc2=O)cc1	1.0	34.8*	15.2	-0.3	24.7	51.5*	16.4*
COC(=O)C1CN(Cc2ccc(Cl)cc2)CCS(=O)(=O)N1Cc1cn(Cc2ccc(F)cc2)nn1 (centres undefined)	.	-0.9	.	.	.	.	.
CCCc1ccc(C(=O)NNc2cc(Cl)ccc2Cl)cc1	-1.6	1.3	-10.8	3.5	2.3	.	.
O=C(O)c1cccc(NS(=O)(=O)c2ccc(-c3ccc(S(=O)(=O)Nc4cccc(C(=O)O)c4)cc3)cc2)c1	1.1	43.4*	0.2	0.8	-4.3	16.8	1.1
CC(C)(C)N(Cc1cn(Cc2ccccc2)nn1)S(=O)(=O)c1ccccc1Br	.	2.9	.	.	.	.	.
Cc1sc2nc3c(SC(C)C(=O)O)cc(C(=O)c4ccccc4O)cn3c(=O)c2c1C (centres undefined)	7.7	76.6*	-9.1	2.3	18.2	84.9*	61.5*
CCOc1ccc(-n2c(SCC(=O)Nc3ccc(Oc4ccccc4)cc3)nnc2-c2ccncc2)cc1	.	12.8	.	.	.	.	.
Cc1ccccc1S(=O)(=O)N1[C@@H](c2ccc(Br)cc2)C(C(=O)O)=CC[C@H]1c1ccc(Cl)cc1	0.4	87.9*	-13.8	1.5	11.2	83.8*	56.6*
CC(=O)c1ccc(OCc2nnn(CC(=O)NS(=O)(=O)c3ccc(C)cc3)c2-c2ccccc2)cc1	-0.9	62.0*	.	-1.5	2.9	67.6*	20.2*
CCOC(=O)c1[nH]c(C)c(C(=O)OCC(=O)N(CC)C2CCS(=O)(=O)C2)c1C (centres undefined)	-1.6	-4.6	1.1	-2.0	3.6	.	.
SMILES	STEP inh	rCAG RNA binder	Scp1 inh	LMPTP block	NadD inh	rCAG bind conf	dCAG dye counter
CC(C)(C)c1ccc(CC(=O)N2CCC2(C)C(=O)NS(=O)(=O)c2cccc(C#N)c2)cc1 (centres undefined)	-2.6	30.0	.	-2.7	-11.1	.	.
COC1C=COC2(C)Oc3c(C)c(O)c4c(O)c(c(CN5CCN(C)CC5)c(O)c4c3C2=O)NC(=O)C(C)=CC=CC(C)C(O)C(C)C(O)C(C)C(OC(C)=O)C1C (centres undefined)	1.7	37.3*	7.1	2.1	18.3	33.9	7.5*
CCOc1ccc(/C=c2\sc3nc(-c4ccco4)nn3c2=O)cc1OCC	0.9	26.6	42.1	0.5	5.3	.	.
CC(=O)c1c(C)[nH]c(C(=O)COC(=O)c2ccc3c(=O)n4c(nc3c2)CCC4)c1C	2.0	3.1	-1.2	0.1	6.3	.	.
CC(C)C(=O)NC(NC(=S)Nc1ccc(S(N)(=O)=O)cc1)C(Cl)(Cl)Cl (centres undefined)	0.6	45.7*	1.1	-1.1	0.0	4.0	2.4
CC1CCN(CC(=O)Nc2ccc(S(=O)(=O)N3CCC(C)CC3)cc2)CC1	1.1	-7.2	-6.0	-1.4	-5.9	.	.
CC(C)C(=O)N[C@H]1[C@H](O)CCC[C@]12C(=O)N(Cc1ccccc1)c1ccccc12	.	3.7	.	.	.	.	.
O=C1NN(c2ccc(Cl)cc2)C(=O)/C1=C\c1ccc(-c2cccc(C(=O)O)c2)o1	96.6*	96.6*	94.5*	81.7*	10.4	66.0*	27.6*
C(=C\c1ccccc1)/CSc1nnc(Cc2cccs2)n1-c1ccccc1	.	1.4	.	.	.	.	.
O=C(Nc1nc2ncccn2c1-c1ccc(F)c(F)c1)c1ccccc1	.	1.6	.	.	.	.	.
CCOC(=O)[C@@H]1c2[nH]c3ccccc3c2C[C@@]2(C(=O)OC)C=CCN12	.	9.1	.	.	.	.	.
O=C(O)C/C(=C\c1cc(Cl)c2c(c1)OCO2)c1nc2ccccc2s1	0.0	46.6*	27.6	10.2	3.2	45.4*	17.6*

Compound activity (PubChem BioAssay)
